Reference: ChEMBL document CHEMBL3868617, “Synthesis, COX-1/2 inhibition activities and molecular docking study of isothiazolopyridine derivatives” (Bioorg Med Chem, 2017)

How the values were obtained:
[1] = molecular target: T1, Prostaglandin G/H synthase 1 (Homo sapiens, UniProt P23219); assay: Inhibition of COX-1 (unknown origin) using arachidonic acid as substrate preincubated for 2 mins followed by substrate addition in presence of TMPD by spectrophotometric analysis
In short: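 COX-1 with heme in 0.1 M Tris-HCl pH 8.0; arachidonic acid starts the reaction and the TMPD oxidation rate is read at 590 nm over 2 min.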

[2] = molecular target: T1, Prostaglandin G/H synthase 1; assay: Inhibition of COX-1 (unknown origin) using arachidonic acid as substrate preincubated for 10 mins followed by substrate addition in presence of TMPD by spectrophotometric analysis relative to control
In short: (§1)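 COX-1 in 0.1 M Tris-HCl pH 8.0 with heme; colorimetric read of TMPD oxidation at 590 nm after arachidonic acid starts the reaction. Activity is taken at 10 min of incubation with compound and given as E/E0 against enzyme with solvent only (methanol, ethanol or DMSO). Triplicates; paired t test.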

[3] = molecular target: T2, Prostaglandin G/H synthase 2 (Homo sapiens, UniProt P35354); assay: Inhibition of COX-2 (unknown origin) using arachidonic acid as substrate preincubated for 2 mins followed by substrate addition in presence of TMPD by spectrophotometric analysis relative to control
T2 sequence (P35354 whole entry): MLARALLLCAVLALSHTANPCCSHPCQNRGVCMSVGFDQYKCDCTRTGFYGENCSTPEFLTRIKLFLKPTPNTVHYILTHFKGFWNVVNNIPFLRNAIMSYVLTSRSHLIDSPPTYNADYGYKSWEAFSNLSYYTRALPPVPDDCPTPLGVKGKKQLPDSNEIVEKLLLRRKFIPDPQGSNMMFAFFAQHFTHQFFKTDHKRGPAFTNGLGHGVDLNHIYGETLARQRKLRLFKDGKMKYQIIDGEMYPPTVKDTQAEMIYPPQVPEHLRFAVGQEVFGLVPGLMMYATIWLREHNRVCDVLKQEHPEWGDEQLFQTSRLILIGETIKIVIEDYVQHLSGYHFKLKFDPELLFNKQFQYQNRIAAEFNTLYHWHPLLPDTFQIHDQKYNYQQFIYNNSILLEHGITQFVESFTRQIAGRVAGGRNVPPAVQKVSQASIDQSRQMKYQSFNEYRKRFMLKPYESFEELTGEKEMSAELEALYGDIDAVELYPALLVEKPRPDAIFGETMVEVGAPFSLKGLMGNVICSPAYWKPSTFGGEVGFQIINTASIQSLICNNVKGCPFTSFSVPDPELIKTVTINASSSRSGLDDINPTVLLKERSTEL

Mus musculus = assay: Antinociceptive activity in Swiss albino mouse assessed as reduction in phenylbenzoquinone-induced abdominal constrictions at 1.8 to 7.8 mg/kg, ip pretreated for 25 mins followed by phenylbenzoquinone treatment measured after 5 mins by writhing test; type: functional, Abdomen; design: scale not given: the % may be the effect or the level left
[4] = molecular target: T1, Prostaglandin G/H synthase 1; assay: Increase in COX-1 (unknown origin) enzyme activity using arachidonic acid as substrate preincubated for 10 mins followed by substrate addition in presence of TMPD by spectrophotometric analysis relative to control; in short: as §1

T1 sequence (P23219 whole entry): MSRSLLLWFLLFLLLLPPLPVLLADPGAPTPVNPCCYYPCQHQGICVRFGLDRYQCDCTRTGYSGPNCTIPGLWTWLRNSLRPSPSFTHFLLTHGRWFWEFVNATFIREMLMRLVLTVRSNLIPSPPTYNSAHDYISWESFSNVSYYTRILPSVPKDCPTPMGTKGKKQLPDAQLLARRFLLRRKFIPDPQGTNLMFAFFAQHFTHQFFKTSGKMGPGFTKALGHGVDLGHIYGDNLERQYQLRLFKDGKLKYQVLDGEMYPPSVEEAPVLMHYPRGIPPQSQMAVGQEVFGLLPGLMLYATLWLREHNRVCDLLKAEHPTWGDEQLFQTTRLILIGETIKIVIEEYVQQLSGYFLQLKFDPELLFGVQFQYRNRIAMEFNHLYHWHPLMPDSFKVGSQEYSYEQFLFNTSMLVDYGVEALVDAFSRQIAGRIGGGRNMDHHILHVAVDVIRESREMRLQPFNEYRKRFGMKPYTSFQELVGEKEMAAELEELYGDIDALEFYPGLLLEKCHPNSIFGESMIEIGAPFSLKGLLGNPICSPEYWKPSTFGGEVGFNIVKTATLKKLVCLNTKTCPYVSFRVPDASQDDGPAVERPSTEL

Row | IC50 ([1]; read-out: IC50) | inhibition [2] | IC50 ([3]; read-out: IC50) | inhibition [1] | IC50 ([3]; read-out: pIC50 (converted)) | IC50 ([1]; read-out: pIC50 (converted)) | Activity [4] | SMILES | Activity (Mus musculus)
1 | 722 µM | – | – | – | – | – | – | Cc1cc(C)c2c(=O)n(CCCC(=O)N3CCN(c4cccc(Cl)c4)CC3)sc2n1 | –
2 | 207 µM | 18 to 30% | 368 µM | 25 to 40% | – | – | – | Cc1cc(C)c2c(=O)n(CCC(=O)N3CCN(c4ccccc4)CC3)sc2n1 | –
3 | 248 µM | – | 269 µM | 25 to 40% | 245 µM | – | – | Cc1cc(C)c2c(OCCCC(=O)O)nsc2n1 | –
4 | 235 µM | – | 302 µM | 25 to 40% | – | – | – | Cc1cc(C)c2c(=O)n(CCCC(=O)O)sc2n1 | –
5 | 818 µM | – | – | – | 4570 µM | 380 µM | – | Cc1cc(C)c2c(OCCCC(=O)N3CCN(c4cccc(Cl)c4)CC3)nsc2n1 | –
6 | 229 µM | – | 327 µM | 25 to 40% | – | – | – | Cc1cc(C)c2c(OC(C)C(=O)O)nsc2n1 (stereo unspecified) | –
7 | 219 µM | 18 to 30% | 494 µM | – | 5250 µM | – | – | Cc1cc(C)c2c(=O)n(CN(C)CCNc3ccccc3)sc2n1 | >50%
8 | 156 µM | 18 to 30% | – | 25 to 40% | 1260 µM | 141 µM | – | Cc1cc(C)c2c(=O)n(CN3CCN(c4ccccc4F)CC3)sc2n1 | >50%
9 | 154 µM | 18 to 30% | 344 µM | 25 to 40% | – | 138 µM | – | CCC(C(=O)N1CCN(c2ccccc2)CC1)n1sc2nc(C)cc(C)c2c1=O (stereo unspecified) | –
10 | 331 µM | – | 130 µM | – | – | 302 µM | – | O=C(CCn1sc2ccccc2c1=O)N1CCN(c2cccc(Cl)c2)CC1 | –
11 | – | – | 359 µM | – | – | 372 to 661 µM | 3 to 7% | Cc1cc(C)c2c(=O)n(CN3CCN(C4CCCCC4)CC3)sc2n1 | >50%
12 | 375 µM | – | 605 µM | – | – | – | – | Cc1cc(C)c2c(=O)n(CC(=O)N3CCN(c4cccc(Cl)c4)CC3)sc2n1 | –
13 | – | – | – | – | – | – | 11% | CN1C(C(=O)Nc2ccccn2)=C(O)c2ccccc2S1(=O)=O | –
14 | 816 µM | – | – | – | – | 513 to 525 µM | – | Cc1cc(C)c2c(=O)n(CCCN3CCN(c4cccc(Cl)c4)CC3)sc2n1 | >50%
15 | – | – | – | – | – | 1550 µM | 3 to 7% | Cc1cc(C)c2c(OCCCC(=O)N3CCN(c4ccccc4)CC3)nsc2n1 | –
16 | 242 µM | – | 388 µM | – | – | – | – | Cc1cc(C)c2c(=O)n(CCC(=O)N3CCN(c4cccc(Cl)c4)CC3)sc2n1 | –
17 | 349 µM | – | 459 µM | – | – | – | – | Cc1cc(C)c2c(=O)n(CCCC(=O)N3CCN(c4ccccc4)CC3)sc2n1 | –
18 | 497 µM | – | 303 µM | – | 288 µM | – | – | COc1cc2c(cc1OC)CN(C(=O)CCn1sc3nc(C)cc(C)c3c1=O)CC2 | –
